This is an account of results in ChEMBL document CHEMBL1158558, “Design of potential reverse transcriptase inhibitor containing Isatin nucleus using molecular modeling studies” (Bioorg Med Chem, 2010).

The assay deals with Human immunodeficiency virus type 1 reverse transcriptase (Human immunodeficiency virus 1) (UniProt Q72547). The experiment in a line: Inhibition of HIV1 RT after 1 hr by ELISA relative to control. The conditions noted are these: concentration not given here. On the set-up: concentration or dose not given beside the values. In outline: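 RT inhibitors, diluted in lysis buffer, were mixed with reaction mixture and incubated 1 h at 37 °C. Samples were then transferred to microplate modules for 1 h at 37 °C and washed. Anti-DIG-POD (200 mU/ml) was added for 1 h at 37 °C, then washed again. ABTS substrate was developed at 15–25 °C for 10–30 min, and absorbance was read at 405 nm.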
For orientation: ELISA stands for enzyme-linked immunosorbent assay.
As a reminder, the inhibition is the relative decrease from the control value, in per cent. The compound `Cc1ccc2c(c1)/C(=N/n1cnnc1)C(=O)N2CN1CCNCC1` registered an inhibition of 90.9%.
In the case of `CNc1ccc(CN2C(=O)/C(=N\n3cnnc3)c3cc(C)ccc32)cc1`, the inhibition stood at 0%.
The value for `Cc1ccc2c(c1)/C(=N/n1cnnc1)C(=O)N2CN(C)C` was 69.1%; that for `Cc1ccc2c(c1)/C(=N/n1cnnc1)C(=O)N2CN1CCCCC1` was 89%; that for `Cc1ccc2c(c1)/C(=N/n1cnnc1)C(=O)N2CN1CCOCC1` was 84.1%.
